What was measured:
Design in all cases: dose 5 mg/kg, dosed compound name [14C]CS-1036, route oral
Conditions in all cases: in vivo
[1] = Drug uptake in albino F344/DuCrlCrlj rat skeletal muscle at 5 mg/kg, po after 336 hrs by liquid scintillation counting; format: ADME, organism-based, Muscle tissue
[2] = test system: Thymus; experiment: Drug uptake in albino F344/DuCrlCrlj rat thymus at 5 mg/kg, po after 168 hrs by liquid scintillation counting; format: ADME, organism-based
[3] = test system: Aorta; experiment: Drug uptake in albino F344/DuCrlCrlj rat aorta assessed as ng equivalent of CS-1036 at 5 mg/kg, po after 72 hrs by liquid scintillation counting; format: ADME, organism-based
[4] = test system: Thymus; experiment: Drug uptake in albino F344/DuCrlCrlj rat thymus assessed as ng equivalent of CS-1036 at 5 mg/kg, po after 168 hrs by liquid scintillation counting; format: ADME, organism-based
[5] = test system: Lung; experiment: Drug uptake in albino F344/DuCrlCrlj rat lung assessed as ng equivalent of CS-1036 at 5 mg/kg, po after 4 hrs by liquid scintillation counting; format: ADME, organism-based
[6] = test system: Cerebrum; experiment: Drug uptake in albino F344/DuCrlCrlj rat cerebrum at 5 mg/kg, po after 336 hrs by liquid scintillation counting; format: ADME, organism-based
Summary of the method: (§1)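 Single oral [14C]CS-1036 at 5 mg/kg was given to male rats (159–167 g; n = 3). Cerebrum was collected after aortic bleeding at 1, 4, 8, 24, 72, 168 or 336 h, weighed, and homogenized in 2 volumes of saline. A 0.5 ml aliquot was solubilized in Soluene-350 and counted by LSC with external-standard correction. Results are in ng equivalent/g tissue from specific activity and sample weight.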

[7] = Drug uptake in albino F344/DuCrlCrlj rat fat assessed as ng equivalent of CS-1036 at 5 mg/kg, po after 4 hrs by liquid scintillation counting; format: ADME, organism-based, Adipose tissue
Summary of the method: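 Male F344/DuCrlCrlj rats (bought at 7 weeks, acclimatized 5–6 days; 159–167 g; n = 3 per time point) received a single oral dose of [14C]CS-1036 at 5 mg/kg. White adipose tissue was collected after abdominal aortic bleeding at 1, 4, 8, 24, 72, 168 or 336 h. Samples were counted by LSC with external-standard efficiency correction. Results were converted to ng equivalents per g from specific activity and sample weight.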

[8] = test system: Spleen; experiment: Drug uptake in albino F344/DuCrlCrlj rat spleen assessed as ng equivalent of CS-1036 at 5 mg/kg, po after 24 hrs by liquid scintillation counting; format: ADME, organism-based
[9] = test system: Spleen; experiment: Drug uptake in albino F344/DuCrlCrlj rat spleen assessed as ng equivalent of CS-1036 at 5 mg/kg, po after 4 hrs by liquid scintillation counting; format: ADME, organism-based
[10] = Drug uptake in albino F344/DuCrlCrlj rat brown fat at 5 mg/kg, po after 24 hrs by liquid scintillation counting; format: ADME, organism-based, Brown adipose tissue
[11] = Drug uptake in albino F344/DuCrlCrlj rat mandibular gland assessed as ng equivalent of CS-1036 at 5 mg/kg, po after 8 hrs by liquid scintillation counting; format: ADME, organism-based
[12] = Drug uptake in albino F344/DuCrlCrlj rat epididymis assessed as ng equivalent of CS-1036 at 5 mg/kg, po after 336 hrs by liquid scintillation counting; format: ADME, organism-based
[13] = test system: Zone of skin; experiment: Drug uptake in albino F344/DuCrlCrlj rat skin assessed as ng equivalent of CS-1036 at 5 mg/kg, po after 4 hrs by liquid scintillation counting; format: ADME, organism-based
[14] = Drug uptake in albino F344/DuCrlCrlj rat bone marrow at 5 mg/kg, po after 24 hrs by liquid scintillation counting; format: ADME, organism-based
[15] = test system: Lung; experiment: Drug uptake in albino F344/DuCrlCrlj rat lung at 5 mg/kg, po after 24 hrs by liquid scintillation counting; format: ADME, organism-based
[16] = test system: Small intestine; experiment: Drug uptake in albino F344/DuCrlCrlj rat small intestine assessed as ng equivalent of CS-1036 at 5 mg/kg, po after 72 hrs by liquid scintillation counting; format: ADME, organism-based
[17] = test system: Adrenal gland; experiment: Drug uptake in albino F344/DuCrlCrlj rat adrenal gland assessed as ng equivalent of CS-1036 at 5 mg/kg, po after 336 hrs by liquid scintillation counting; format: ADME, organism-based
[18] = Drug uptake in albino F344/DuCrlCrlj rat testis at 5 mg/kg, po after 168 hrs by liquid scintillation counting; format: ADME, organism-based
[19] = test system: Spleen; experiment: Drug uptake in albino F344/DuCrlCrlj rat spleen assessed as ng equivalent of CS-1036 at 5 mg/kg, po after 336 hrs by liquid scintillation counting; format: ADME, organism-based
[20] = test system: Plasma; experiment: Drug uptake in albino F344/DuCrlCrlj rat plasma at 5 mg/kg, po after 4 hrs by liquid scintillation counting; format: ADME, organism-based
[21] = Drug uptake in albino F344/DuCrlCrlj rat epididymis assessed as ng equivalent of CS-1036 at 5 mg/kg, po after 168 hrs by liquid scintillation counting; format: ADME, organism-based
[22] = test system: Zone of skin; experiment: Drug uptake in albino F344/DuCrlCrlj rat skin assessed as ng equivalent of CS-1036 at 5 mg/kg, po after 72 hrs by liquid scintillation counting; format: ADME, organism-based
[23] = test system: Aorta; experiment: Drug uptake in albino F344/DuCrlCrlj rat aorta at 5 mg/kg, po after 336 hrs by liquid scintillation counting; format: ADME, organism-based
[24] = test system: Cerebrum; experiment: Drug uptake in albino F344/DuCrlCrlj rat cerebrum at 5 mg/kg, po after 8 hrs by liquid scintillation counting; format: ADME, organism-based; summary of the method: as §1
[25] = test system: Large intestine; experiment: Drug uptake in albino F344/DuCrlCrlj rat large intestine assessed as ng equivalent of CS-1036 at 5 mg/kg, po after 168 hrs by liquid scintillation counting; format: ADME, organism-based
[26] = test system: Kidney; experiment: Drug uptake in albino F344/DuCrlCrlj rat kidney at 5 mg/kg, po after 72 hrs by liquid scintillation counting; format: ADME, organism-based
[27] = test system: Blood; experiment: Drug uptake in albino F344/DuCrlCrlj rat blood assessed as ng equivalent of CS-1036 at 5 mg/kg, po after 1 hr by liquid scintillation counting; format: ADME, organism-based
Summary of the method: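 Male F344/DuCrlCrlj rats (159–167 g; n = 3 per time point) received a single oral dose of [14C]CS-1036 at 5 mg/kg. Blood was taken from the abdominal aorta at 1, 4, 8, 24, 72, 168 and 336 h. Radioactivity was counted by LSC with external-standard efficiency correction. Results were converted to ng equivalent of CS-1036/ml using specific activity and sample volume, and reported as mean + S.D.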

[28] = test system: Stomach; experiment: Drug uptake in albino F344/DuCrlCrlj rat stomach assessed as ng equivalent of CS-1036 at 5 mg/kg, po after 24 hrs by liquid scintillation counting; format: ADME, organism-based
[29] = test system: Spleen; experiment: Drug uptake in albino F344/DuCrlCrlj rat spleen at 5 mg/kg, po after 24 hrs by liquid scintillation counting; format: ADME, organism-based
[30] = test system: Cerebrum; experiment: Drug uptake in albino F344/DuCrlCrlj rat cerebrum at 5 mg/kg, po after 72 hrs by liquid scintillation counting; format: ADME, organism-based; summary of the method: as §1
[31] = test system: Stomach; experiment: Drug uptake in albino F344/DuCrlCrlj rat stomach assessed as ng equivalent of CS-1036 at 5 mg/kg, po after 72 hrs by liquid scintillation counting; format: ADME, organism-based
[32] = Drug uptake in albino F344/DuCrlCrlj rat thyroid gland at 5 mg/kg, po after 168 hrs by liquid scintillation counting; format: ADME, organism-based
[33] = test system: Heart; experiment: Drug uptake in albino F344/DuCrlCrlj rat heart at 5 mg/kg, po after 168 hrs by liquid scintillation counting; format: ADME, organism-based

Radiolabel recovery [1]: 7.04 ngequiv/g
Radiolabel recovery [2]: 12 ngequiv/g
Radiolabel recovery [3]: 16.1 ngequiv/g
Radiolabel recovery [4]: 5.4 ngequiv/g
Radiolabel recovery [5]: 10.3 ngequiv/g
Radiolabel recovery [6]: 4.88 ngequiv/g
Radiolabel recovery [7]: 1.74 ngequiv/g
Radiolabel recovery [8]: 10.4 ngequiv/g
Radiolabel recovery [9]: 6.3 ngequiv/g
Radiolabel recovery [10]: 200 ngequiv/g
Radiolabel recovery [11]: 24 ngequiv/g
Radiolabel recovery [12]: 3.3 ngequiv/g
Radiolabel recovery [13]: 9.6 ngequiv/g
Radiolabel recovery [14]: 116 ngequiv/g
Radiolabel recovery [15]: 72 ngequiv/g
Radiolabel recovery [16]: 16.2 ngequiv/g
Radiolabel recovery [17]: 8.2 ngequiv/g
Radiolabel recovery [18]: 9.95 ngequiv/g
Radiolabel recovery [19]: 2.83 ngequiv/g
Radiolabel recovery [20]: 60.1 ngequiv/ml
Radiolabel recovery [21]: 8.2 ngequiv/g
Radiolabel recovery [22]: 48.7 ngequiv/g
Radiolabel recovery [23]: 11 ngequiv/g
Radiolabel recovery [24]: 9.08 ngequiv/g
Radiolabel recovery [25]: 19 ngequiv/g
Radiolabel recovery [26]: 77.9 ngequiv/g
Radiolabel recovery [27]: 9.5 ngequiv/ml
Radiolabel recovery [28]: 16 ngequiv/g
Radiolabel recovery [29]: 82.4 ngequiv/g
Radiolabel recovery [30]: 8.91 ngequiv/g
Radiolabel recovery [31]: 21.8 ngequiv/g
Radiolabel recovery [32]: 33.7 ngequiv/g
Radiolabel recovery [33]: 13.8 ngequiv/g
SMILES: C[C@H]1O[C@@H](O[C@H]2[C@H](O)[C@@H](O)[C@@H](O[14C@H]3[14C@H](O)[14CH2]N[14C@@H]3[14CH2]O)O[C@@H]2CO)[C@H](O)[C@@H](O)[C@@H]1O

From ChEMBL document CHEMBL3526002, “Tissue distribution and identification of radioactivity components at elimination phase after oral administration of [¹⁴C]CS-1036, an α-amylase inhibitor, to rats” (Drug Metab Dispos, 2013)
